Laboratory results from ChEMBL document CHEMBL1121550, “Amino acid and dipeptide derivatives of daunorubicin. 1. Synthesis, physicochemical properties, and lysosomal digestion” (J Med Chem, 1980).

Tests used:
Nucleic Acid [1] = experiment: Maximal binding (nmax) sites to herring sperm DNA. Estimated from Scatchard plots; format: nucleic-acid assay; details: Clupeidae
Outline: (§1)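 Spectral titration: drug at 200 µg/mL in PBS pH 7.4 (NaCl 137 mM, KCl 3 mM, Na2HPO4 8 mM, KH2PO4 1.5 mM) titrated with 0.05–2.00 mL highly polymerized herring sperm DNA (2.34 mg/mL in 0.9% NaCl), made to 4.0 mL. Free and bound drug estimated from absorbance at 475 nm; Scatchard plot (nx/Df vs nx) yields Ka and nmax.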

Nucleic Acid [2] = experiment: Apparent binding affinity to herring sperm DNA at 25 degree Celsius in PBS buffer with pH 7.4; format: nucleic-acid assay; details: Clupeidae; outline: as §1

Structure (SMILES) | Maximal binding (Nucleic Acid [1]) | Ka (Nucleic Acid [2]) [M⁻¹]
COc1cccc2c1C(=O)c1c(O)c3c(c(O)c1C2=O)C[C@@](O)(C(C)=O)C[C@@H]3O[C@H]1C[C@H](N)[C@H](O)[C@H](C)O1 | 0.16 | 310000
CCC(C)C(N)C(=O)NC1CC(O[C@H]2C[C@](O)(C(C)=O)Cc3c(O)c4c(c(O)c32)C(=O)c2c(OC)cccc2C4=O)OC(C)C1O (stereo partly drawn) | 0.19 | 110000
COc1cccc2c1C(=O)c1c(O)c3c(c(O)c1C2=O)C[C@@](O)(C(C)=O)C[C@@H]3OC1CC(NC(=O)C(CC(C)C)NC(=O)CN)C(O)C(C)O1 (stereo partly drawn) | 0.14 | 30000
COc1cccc2c1C(=O)c1c(O)c3c(c(O)c1C2=O)C[C@@](O)(C(C)=O)C[C@@H]3O[C@H]1C[C@H](NC(=O)[C@H](CC(C)C)NC(=O)[C@H](C)N)[C@H](O)[C@H](C)O1 | 0.17 | 20000
COc1cccc2c1C(=O)c1c(O)c3c(c(O)c1C2=O)C[C@@](O)(C(C)=O)C[C@@H]3O[C@H]1C[C@H](NC(=O)[C@H](C)NC(=O)[C@@H](N)CC(C)C)[C@H](O)[C@H](C)O1 | 0.12 | 40000

Next, values leading:

Maximal binding (Nucleic Acid [1]) | Ka (Nucleic Acid [2]) [M⁻¹] | Structure (SMILES)
0.19 | 90000 | COc1cccc2c1C(=O)c1c(O)c3c(c(O)c1C2=O)C[C@@](O)(C(C)=O)C[C@@H]3O[C@H]1C[C@H](NC(=O)[C@H](C)N)[C@H](O)[C@H](C)O1
0.18 | 110000 | COc1cccc2c1C(=O)c1c(O)c3c(c(O)c1C2=O)C[C@@](O)(C(C)=O)C[C@@H]3OC1CC(NC(=O)C(N)C(C)C)C(O)C(C)O1 (stereo partly drawn)
0.16 | 130000 | COc1cccc2c1C(=O)c1c(O)c3c(c(O)c1C2=O)C[C@@](O)(C(C)=O)C[C@@H]3OC1CC(NC(=O)CN)C(O)C(C)O1 (stereo partly drawn)
0.2 | 130000 | COc1cccc2c1C(=O)c1c(O)c3c(c(O)c1C2=O)C[C@@](O)(C(C)=O)C[C@@H]3OC1CC(NC(=O)C(N)CC(C)C)C(O)C(C)O1 (stereo partly drawn)
